Converted amounts (≈) assume the structure as drawn.
Legend:
Escherichia coli = experiment: Antibacterial activity against Escherichia coli MTCC 2939 after 24 hrs by agar diffusion method; assay type: functional; settings: for MIC: Escherichia coli, MTCC 2939, 24 h
How it was run: (§1)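 Agar well diffusion following NCCLS. Bacteria kept on nutrient agar slants at 37 ± 0.5 °C for 24 h. Nutrient agar plates seeded with 0.1 mL of culture suspension in 0.85% sterile saline (10⁵ CFU/mL). Plates incubated at 37 ± 0.5 °C for 24 h. Zone of inhibition recorded in mm, and MIC noted. 1% DMSO used as control.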

Trichoderma viride = experiment: Antifungal activity against Trichoderma viride MTCC 167 after 24 to 48 hrs by agar diffusion method; assay type: functional
How it was run: (§2)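 Fungi grown on potato dextrose agar slants at 27 ± 0.2 °C for 24–48 h until sporulation. Spores suspended in sterile water with 1% Tween-80 and counted by haemocytometer (10⁶ CFU/mL). 0.1 mL spread on 2% agar PDA plates and held at 27 °C for 12 h. Wells then received 0.1 mL of compound at graded concentrations for MIC. Plates refrigerated 20 min for diffusion, then incubated at 27 ± 0.2 °C for […]. Zone read in mm. 1% DMSO used as control.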

Staphylococcus aureus = experiment: Antibacterial activity against Staphylococcus aureus MTCC 96 after 24 hrs by agar diffusion method; assay type: functional; settings: for MIC: Staphylococcus aureus, MTCC 96, 24 h; how it was run: as §1
Fusarium verticillioides = experiment: Antifungal activity against Fusarium moniliforme MTCC 156 after 24 to 48 hrs by agar diffusion method; assay type: functional; how it was run: as §2
Salmonella enterica = experiment: Antibacterial activity against Salmonella typhi MTCC 98 after 24 hrs by agar diffusion method; assay type: functional, Salmonella enterica subsp. enterica serovar Typhi; settings: for MIC: Salmonella enterica, MTCC 98, 24 h
How it was run: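 NCCLS agar diffusion. Strain kept on nutrient agar slant at 37 ± 0.5 °C for 24 h. Nutrient agar plates seeded with 0.1 mL of a 10⁵ CFU/mL suspension in sterile 0.85% saline. Plates incubated at 37 ± 0.5 °C for 24 h. Read-out: zone of inhibition (mm) and MIC.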

Candida albicans = experiment: Antifungal activity against Candida albicans MTCC 183 after 24 to 48 hrs by agar diffusion method; assay type: functional; how it was run: as §2
Bacillus subtilis = experiment: Antibacterial activity against Bacillus subtilis MTCC 441 after 24 hrs by agar diffusion method; assay type: functional; settings: for MIC: Bacillus subtilis, MTCC 441, 24 h; how it was run: as §1
Penicillium chrysogenum = experiment: Antifungal activity against Penicillium chrysogenum MTCC 160 after 24 to 48 hrs by agar diffusion method; assay type: functional; how it was run: as §2
Aspergillus niger = experiment: Antifungal activity against Aspergillus niger MTCC 281 after 24 to 48 hrs by agar diffusion method; assay type: functional; how it was run: as §2
[1] = Fusarium verticillioides, MTCC 156
[2] = Penicillium chrysogenum, MTCC 160

Molecule | inhibition zone (IZ) (Escherichia coli) [mm] | MIC (Escherichia coli) [µg/mL] | inhibition zone (IZ) (Trichoderma viride) [mm] | MIC (Trichoderma viride; Trichoderma viride, MTCC 167) [µg/mL] | inhibition zone (IZ) (Staphylococcus aureus) [mm] | MIC (Staphylococcus aureus) [µg/mL] | inhibition zone (IZ) (Fusarium verticillioides) [mm] | MIC (Fusarium verticillioides; [1]) [µg/mL] | inhibition zone (IZ) (Salmonella enterica) [mm] | MIC (Salmonella enterica) [µg/mL] | inhibition zone (IZ) (Candida albicans) [mm] | MIC (Candida albicans; Candida albicans, MTCC 183) [µg/mL] | inhibition zone (IZ) (Bacillus subtilis) [mm] | MIC (Bacillus subtilis) [µg/mL] | inhibition zone (IZ) (Penicillium chrysogenum) [mm] | MIC (Penicillium chrysogenum; [2]) [µg/mL] | inhibition zone (IZ) (Aspergillus niger) [mm] | MIC (Aspergillus niger; Aspergillus niger, MTCC 281) [µg/mL] | other results
CCCCc1nc(Cl)c(C2CC(c3cc(C)cc(Br)c3O)=NN2c2nc(-c3ccc(Cl)cc3)cs2)[nH]1 (stereo not drawn) | 16 | 25 (≈ 41.3 µM) | 14 | 25 (≈ 41.3 µM) | 12 | 50 (≈ 82.6 µM) | 9 | 50 (≈ 82.6 µM) | 12 | 50 (≈ 82.6 µM) | 12 | 25 (≈ 41.3 µM) | 14 | 50 (≈ 82.6 µM) | 13 | 50 (≈ 82.6 µM) | 10 | 50 (≈ 82.6 µM) | 
CCCCc1nc(Cl)c(C2CC(c3ccc(N)cc3)=NN2c2nc(-c3ccc(Cl)cc3)cs2)[nH]1 (stereo not drawn) | 12 | 50 (≈ 97.8 µM) | 12 | 50 (≈ 97.8 µM) | 10 | 50 (≈ 97.8 µM) |  | > 100 |  | > 100 |  | > 100 | 8 | 50 (≈ 97.8 µM) | 10 | 50 (≈ 97.8 µM) | 14 | 25 (≈ 48.9 µM) | 
CCCCc1nc(Cl)c(C2CC(c3ccc(OC)cc3)=NN2c2nc(-c3ccc(Cl)cc3)cs2)[nH]1 (stereo not drawn) | 16 | 25 (≈ 47.5 µM) | 14 | 25 (≈ 47.5 µM) | 18 | 25 (≈ 47.5 µM) | 12 | 25 (≈ 47.5 µM) | 14 | 50 (≈ 95 µM) | 14 | 25 (≈ 47.5 µM) | 16 | 25 (≈ 47.5 µM) | 12 | 50 (≈ 95 µM) | 16 | 25 (≈ 47.5 µM) | 
CCCCc1nc(Cl)c(C2CC(c3cc(C)cc(I)c3O)=NN2c2nc(-c3ccc(Cl)cc3)cs2)[nH]1 (stereo not drawn) | 14 | 50 (≈ 76.6 µM) | 14 | 25 (≈ 38.3 µM) | 15 | 25 (≈ 38.3 µM) | 10 | 50 (≈ 76.6 µM) | 15 | 25 (≈ 38.3 µM) | 11 | 50 (≈ 76.6 µM) | 12 | 50 (≈ 76.6 µM) | 12 | 25 (≈ 38.3 µM) | 14 | 25 (≈ 38.3 µM) | 
CCCCc1nc(Cl)c(C2CC(c3cc(Cl)cc(I)c3O)=NN2c2nc(-c3ccc(Cl)cc3)cs2)[nH]1 (stereo not drawn) | 20 | 25 (≈ 37.2 µM) | 16 | 25 (≈ 37.2 µM) | 18 | 25 (≈ 37.2 µM) | 12 | 25 (≈ 37.2 µM) | 16 | 25 (≈ 37.2 µM) | 15 | 25 (≈ 37.2 µM) | 21 | 25 (≈ 37.2 µM) | 14 | 25 (≈ 37.2 µM) | 15 | 25 (≈ 37.2 µM) | 
CCCCc1nc(Cl)c(C2CC(c3cc(Cl)cc(Br)c3O)=NN2c2nc(-c3ccc(Cl)cc3)cs2)[nH]1 (stereo not drawn) | 21 | 25 (≈ 39.9 µM) | 15 | 25 (≈ 39.9 µM) | 16 | 25 (≈ 39.9 µM) | 10 | 50 (≈ 79.9 µM) | 18 | 25 (≈ 39.9 µM) | 16 | 25 (≈ 39.9 µM) | 15 | 25 (≈ 39.9 µM) | 16 | 25 (≈ 39.9 µM) | 18 | 25 (≈ 39.9 µM) | 
CCCCc1nc(Cl)c(C2CC(c3cc(Cl)c(C)c(I)c3O)=NN2c2nc(-c3ccc(Cl)cc3)cs2)[nH]1 (stereo not drawn) | 18 | 25 (≈ 36.4 µM) | 12 | 25 (≈ 36.4 µM) | 14 | 50 (≈ 72.8 µM) | 14 | 25 (≈ 36.4 µM) | 16 | 25 (≈ 36.4 µM) | 13 | 25 (≈ 36.4 µM) | 19 | 25 (≈ 36.4 µM) | 15 | 25 (≈ 36.4 µM) | 14 | 25 (≈ 36.4 µM) | 
CCCCc1nc(Cl)c(C2CC(c3cc(Br)cc(Br)c3O)=NN2c2nc(-c3ccc(Cl)cc3)cs2)[nH]1 (stereo not drawn) | 22 | 25 (≈ 37.3 µM) | 18 | 25 (≈ 37.3 µM) | 18 | 25 (≈ 37.3 µM) | 14 | 25 (≈ 37.3 µM) | 19 | 25 (≈ 37.3 µM) | 20 | 25 (≈ 37.3 µM) | 21 | 25 (≈ 37.3 µM) | 18 | 25 (≈ 37.3 µM) | 20 | 25 (≈ 37.3 µM) | 
NYSTATIN |  |  | 18 |  |  |  | 16 |  |  |  | 18 |  |  |  | 16 |  | 18 |  | MIC (Trichoderma viride): 25 µg/mL; MIC (Fusarium verticillioides): 25 µg/mL; MIC (Candida albicans): 25 µg/mL; MIC (Penicillium chrysogenum): 25 µg/mL; MIC (Aspergillus niger): 25 µg/mL
CCCCc1nc(Cl)c(C2CC(c3cc(C)ccc3O)=NN2c2nc(-c3ccc(Cl)cc3)cs2)[nH]1 (stereo not drawn) | 11 | 50 (≈ 95 µM) | 8 | 50 (≈ 95 µM) |  | > 100 | 11 | 50 (≈ 95 µM) |  | > 100 | 10 | 50 (≈ 95 µM) | 12 | 50 (≈ 95 µM) |  | > 100 | 12 | 50 (≈ 95 µM) | 
CCCCc1nc(Cl)c(C2CC(c3cc(I)cc(I)c3O)=NN2c2nc(-c3ccc(Cl)cc3)cs2)[nH]1 (stereo not drawn) | 20 | 25 (≈ 32.7 µM) | 20 | 25 (≈ 32.7 µM) | 16 | 25 (≈ 32.7 µM) | 16 | 25 (≈ 32.7 µM) | 18 | 25 (≈ 32.7 µM) | 18 | 25 (≈ 32.7 µM) | 20 | 25 (≈ 32.7 µM) | 16 | 25 (≈ 32.7 µM) | 19 | 25 (≈ 32.7 µM) | 
CCCCc1nc(Cl)c(C2CC(c3cc(Cl)c(C)c(Br)c3O)=NN2c2nc(-c3ccc(Cl)cc3)cs2)[nH]1 (stereo not drawn) | 15 | 25 (≈ 39.1 µM) | 16 | 50 (≈ 78.1 µM) | 11 | 50 (≈ 78.1 µM) | 15 | 25 (≈ 39.1 µM) | 12 | 50 (≈ 78.1 µM) | 12 | 50 (≈ 78.1 µM) | 18 | 25 (≈ 39.1 µM) | 9 | 50 (≈ 78.1 µM) | 15 | 25 (≈ 39.1 µM) | 
CCCCc1nc(Cl)c(C2CC(c3ccc(Cl)cc3)=NN2c2nc(-c3ccc(Cl)cc3)cs2)[nH]1 (stereo not drawn) | 16 | 25 (≈ 47.1 µM) | 11 | 50 (≈ 94.2 µM) | 12 | 50 (≈ 94.2 µM) | 11 | 50 (≈ 94.2 µM) | 10 | 50 (≈ 94.2 µM) | 14 | 25 (≈ 47.1 µM) | 14 | 50 (≈ 94.2 µM) | 10 | 50 (≈ 94.2 µM) | 12 | 50 (≈ 94.2 µM) | 
CN(C)[C@@H]1C(O)=C(C(N)=O)C(=O)[C@@]2(O)C(O)=C3C(=O)c4c(O)cccc4[C@@](C)(O)[C@H]3C[C@@H]12 [TETRACYCLINE] | 30 | 25 (≈ 56.3 µM) |  |  | 30 | 25 (≈ 56.3 µM) |  |  | 28 | 25 (≈ 56.3 µM) |  |  | 32 | 25 (≈ 56.3 µM) |  |  |  |  | 

Reference: ChEMBL document CHEMBL1156256, “Poly(ethylene glycol) (PEG-400) as an alternative reaction solvent for the synthesis of some new 1-(4-(4'-chlorophenyl)-2-thiazolyl)-3-aryl-5-(2-butyl-4-chloro-1H-imidazol-5yl)-2-pyrazolines and their in vitro antimicrobial evaluation” (2010)
